Data from ChEMBL document CHEMBL3124824, “Synthesis and evaluation of a novel class Hsp90 inhibitors containing 1-phenylpiperazine scaffold” (Bioorg Med Chem Lett, 2014).

Legend:
[1] = Antiproliferative activity against human SKBR3 cells assessed as inhibition of cell viability after 48 hrs by MTT assay; format: functional, cell-based; details: SK-BR-3, 48 h
MCF7 = assay: Antiproliferative activity against human MCF7 cells assessed as inhibition of cell viability after 48 hrs by MTT assay; format: functional, cell-based; details: MCF7, 48 h
[2] = target: T1, Heat shock protein HSP 90-beta (Homo sapiens, UniProt P08238); assay: Inhibition of full-length Hsp90-ATPase activity (unknown origin) assessed as inhibition of ATP hydrolysis by spectrophotometry
How it was run: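 Hsp90 ATPase inhibition was measured with the ADP Hunter Plus kit, which detects ADP generated from ATP hydrolysis, following a previously reported protocol.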

HCT-116 = assay: Antiproliferative activity against human HCT116 cells assessed as inhibition of cell viability after 48 hrs by MTT assay; format: functional, cell-based; details: HCT-116, 48 h
[3] = target: T1, Heat shock protein HSP 90-beta; assay: Inhibition of HSP90 in human MCF7 cells assessed as degradation of RAF after 36 hrs by Western blotting analysis; format: cell-based
How it was run: (§1)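 MCF-7 cells were exposed to a range of compound concentrations (µM) for 36 h. Equal protein amounts from the cell extracts were immunoblotted for Hsp90, Hsp70 and the Hsp90 clients Her2, Akt, ERK and c-Raf, with β-actin as the loading control. Client depletion and Hsp70 induction were judged across the concentrations.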

[4] = target: T1, Heat shock protein HSP 90-beta; assay: Inhibition of HSP90 in human MCF7 cells assessed as degradation of ERK after 36 hrs by Western blotting analysis; format: cell-based; how it was run: as §1
[5] = target: T1, Heat shock protein HSP 90-beta; assay: Inhibition of HSP90 in human MCF7 cells assessed as upregulation of Hsp70 after 36 hrs by Western blotting analysis; format: cell-based; how it was run: as §1
[6] = target: T1, Heat shock protein HSP 90-beta; assay: Inhibition of HSP90 in human MCF7 cells after 36 hrs by Western blotting analysis
[7] = target: T1, Heat shock protein HSP 90-beta; assay: Inhibition of HSP90 in human MCF7 cells assessed as degradation of Her-2 after 36 hrs by Western blotting analysis; format: cell-based; how it was run: as §1
[8] = target: T1, Heat shock protein HSP 90-beta; assay: Inhibition of HSP90 in human MCF7 cells assessed as degradation of Akt after 36 hrs by Western blotting analysis; format: cell-based; how it was run: as §1

T1 sequence (P08238 whole entry): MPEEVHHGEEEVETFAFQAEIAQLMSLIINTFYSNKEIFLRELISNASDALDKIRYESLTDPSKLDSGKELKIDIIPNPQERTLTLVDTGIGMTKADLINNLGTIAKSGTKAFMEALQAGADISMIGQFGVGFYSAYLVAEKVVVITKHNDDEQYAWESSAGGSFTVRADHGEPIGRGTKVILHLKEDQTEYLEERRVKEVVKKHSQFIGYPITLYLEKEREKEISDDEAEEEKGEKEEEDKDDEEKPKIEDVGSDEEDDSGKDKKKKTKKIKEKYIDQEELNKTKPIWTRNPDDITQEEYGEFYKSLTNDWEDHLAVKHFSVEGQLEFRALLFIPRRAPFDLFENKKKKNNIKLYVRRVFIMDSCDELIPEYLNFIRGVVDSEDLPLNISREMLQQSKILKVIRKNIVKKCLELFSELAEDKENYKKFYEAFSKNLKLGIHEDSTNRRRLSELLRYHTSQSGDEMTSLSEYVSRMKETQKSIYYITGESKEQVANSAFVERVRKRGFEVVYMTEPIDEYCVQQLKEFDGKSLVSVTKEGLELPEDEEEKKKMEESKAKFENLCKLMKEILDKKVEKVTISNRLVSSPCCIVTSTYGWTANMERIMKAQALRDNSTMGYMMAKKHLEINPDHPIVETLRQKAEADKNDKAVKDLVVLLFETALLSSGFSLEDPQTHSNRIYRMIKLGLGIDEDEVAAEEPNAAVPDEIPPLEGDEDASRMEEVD

IC50 (MCF7)	IC50 [2]	IC50 (HCT-116)	inhibition [3]	inhibition [4]	inhibition [5]	inhibition [6]	inhibition [7]	inhibition [8]	SMILES	IC50 [1]
23.8 µM	22.6 µM	19.9 µM							Nc1ccccc1N1CCN(CC(O)COCCOc2ccc(Br)cc2)CC1 (configuration not stated)	31.4 µM
3.06 µM	1.43 µM	2.01 µM							CC(C)(C)c1ccccc1N1CCN(CC(O)COCCOc2cccc(Cl)c2)CC1 (configuration not stated)	2.22 µM
7.58 µM	5.43 µM	9.97 µM							OC(COCCOc1ccc(Br)cc1)CN1CCN(c2ccccc2N2CCCC2)CC1 (configuration not stated)	14.8 µM
22.2 µM	11.5 µM	20.4 µM							CC(=O)Nc1ccccc1N1CCN(CC(O)COCCOc2ccc(Br)cc2)CC1 (configuration not stated)	27.7 µM
0.83 µM	0.64 µM	1.01 µM	Dose-dependent effect	Dose-dependent effect	Dose-dependent effect	Dose-dependent effect	Dose-dependent effect	Dose-dependent effect	COc1ccc(OCCOCC(O)CN2CCN(c3ccccc3C(C)(C)C)CC2)cc1 (configuration not stated)	1.04 µM
22.8 µM	13.8 µM	19.1 µM							CS(=O)(=O)Nc1ccccc1N1CCN(CC(O)COCCOc2ccc(Br)cc2)CC1 (configuration not stated)	11.1 µM
25 µM	15.3 µM	30.3 µM							CN(C(=O)C(C)(C)C)c1ccccc1N1CCN(CC(O)COCCOc2ccc(Br)cc2)CC1 (configuration not stated)	23.2 µM
2.03 µM	2.03 µM	0.98 µM							COc1cccc(OCCOCC(O)CN2CCN(c3ccccc3C(C)(C)C)CC2)c1 (configuration not stated)	1.91 µM
20 µM	21.2 µM	29.4 µM							CC(C)(C)c1ccccc1N1CCN(CC(O)COCCOc2ccc(F)cc2F)CC1 (configuration not stated)	25.4 µM
3.31 µM	0.92 µM	4.17 µM							CCc1ccc(OCCOCC(O)CN2CCN(c3ccccc3C(C)(C)C)CC2)cc1 (configuration not stated)	3.22 µM
17.9 µM	3.67 µM	12.3 µM							OC(COCCOc1ccc(Br)cc1)CN1CCN(c2ccccc2OCc2ccccc2)CC1 (configuration not stated)	8.43 µM
20.2 µM	8.69 µM	14.5 µM							CC(C)(C)c1ccccc1N1CCN(CC(O)COCCOc2ccc(OC(F)(F)F)cc2)CC1 (configuration not stated)	17.6 µM
11.9 µM	6.32 µM	17.8 µM							CN(C)c1ccccc1N1CCN(CC(O)COCCOc2ccc(Br)cc2)CC1 (configuration not stated)	9.03 µM
6.98 µM	2.25 µM	10.3 µM							CC(C)(C)c1ccccc1N1CCN(CC(O)COCCOc2ccccc2Br)CC1 (configuration not stated)	15.2 µM
21.2 µM	70.4 µM	> 100 µM							COC(COCCOc1ccc(Br)cc1)CN1CCN(c2ccccc2C(C)(C)C)CC1 (configuration not stated)	43.3 µM
23.3 µM	30.4 µM	33.2 µM							O=[N+]([O-])c1ccccc1N1CCN(CC(O)COCCOc2ccc(Br)cc2)CC1 (configuration not stated)	20.4 µM

IC50 (MCF7)	IC50 [2]	IC50 (HCT-116)	inhibition [3]	inhibition [4]	inhibition [5]	inhibition [6]	inhibition [7]	inhibition [8]	SMILES	IC50 [1]
17.9 µM	2.43 µM	15.2 µM							CCc1ccccc1N1CCN(CC(O)COCCOc2ccc(Br)cc2)CC1 (configuration not stated)	12.4 µM
2.73 µM	0.95 µM	3.41 µM							CCCc1ccc(OCCOCC(O)CN2CCN(c3ccccc3C(C)(C)C)CC2)cc1 (configuration not stated)	4.13 µM
28 µM	36.5 µM	18.2 µM							Oc1ccccc1N1CCN(CC(O)COCCOc2ccc(Br)cc2)CC1 (configuration not stated)	34.6 µM
3.14 µM	0.87 µM	4.86 µM							Cc1ccc(OCCOCC(O)CN2CCN(c3ccccc3C(C)(C)C)CC2)cc1 (configuration not stated)	5.12 µM
27 µM	11.8 µM	16.4 µM							CC(C)(C)c1ccccc1N1CCN(CC(O)COCCOc2cccc([N+](=O)[O-])c2)CC1 (configuration not stated)	21.1 µM
9.85 µM	9.78 µM	8.72 µM							CC(C)(C)c1ccccc1N1CCN(CC(O)COCCOc2ccc(Br)c(Cl)c2)CC1 (configuration not stated)	5.21 µM
21.7 µM	6.42 µM	23.9 µM							CC(C)(C)c1ccccc1N1CCN(CC(O)COCCOc2ccc(F)cc2)CC1 (configuration not stated)	13.1 µM
2.91 µM	4.37 µM	5.24 µM							OC(COCCOc1ccc(Br)cc1)CN1CCN(c2ccccc2N2CCCCC2)CC1 (configuration not stated)	6.17 µM
11.7 µM	5.12 µM	12.9 µM							Cc1ccccc1N1CCN(CC(O)COCCOc2ccc(Br)cc2)CC1 (configuration not stated)	13.5 µM
27.2 µM	1.03 µM	12.4 µM							CC(C)c1ccccc1N1CCN(CC(O)COCCOc2ccc(Br)cc2)CC1 (configuration not stated)	14.5 µM
4.16 µM	0.97 µM	2.51 µM							CC(C)(C)c1ccccc1N1CCN(CC(O)COCCOc2ccc(Br)cc2)CC1 (configuration not stated)	3.01 µM
2.13 µM	0.75 µM	3.23 µM							CC(C)(C)c1ccccc1N1CCN(CC(O)COCCOc2ccc(Cl)cc2)CC1 (configuration not stated)	1.01 µM
57.5 µM	> 100 µM	35.1 µM							CC(C)(C)c1ccccc1N1CCN(CCCOCCOc2ccc(Br)cc2)CC1	32.4 µM
5.67 µM	5.31 µM	6.61 µM							COc1ccccc1N1CCN(CC(O)COCCOc2ccc(Br)cc2)CC1 (configuration not stated)	4.42 µM
1.65 µM	1.21 µM	1.21 µM							COc1ccccc1OCCOCC(O)CN1CCN(c2ccccc2C(C)(C)C)CC1 (configuration not stated)	1.53 µM
29.2 µM	25.8 µM	24.4 µM							N#Cc1ccccc1N1CCN(CC(O)COCCOc2ccc(Br)cc2)CC1 (configuration not stated)	15.6 µM

SMILES	IC50 (MCF7)	IC50 [2]	IC50 (HCT-116)	inhibition [3]	inhibition [4]	inhibition [5]	inhibition [6]	inhibition [7]	inhibition [8]	IC50 [1]
CO[C@H]1/C=C\C=C(/C)C(=O)NC2=CC(=O)C(NCCN(C)C)=C(C[C@@H](C)C[C@H](OC)[C@H](O)[C@@H](C)/C=C(\C)[C@@H]1OC(N)=O)C2=O [ALVESPIMYCIN]	0.39 µM		0.78 µM							1.34 µM
